Test results reported in ChEMBL document CHEMBL1147379, “Antineoplastic agents, 256. Cell growth inhibitory isocarbostyrils from Hymenocallis” (1993).
In brackets after ≈: the same amount, converted by molar mass.

How the values were obtained:
Assay type in all cases: functional
SF-295 = assay: Growth inhibition of human SF295 cells; settings: read-out: pTGI (converted)
In short: (§1)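 NCI 60-human-tumour-cell-line primary in vitro screen. Each compound was tested eight separate times across three concentration ranges with upper limits of 10⁻⁴, 10⁻⁵ and 10⁻⁶ M. Each range used five 10-fold dilutions. GI₅₀, TGI and LC₅₀ were calculated from the concentration-response curves for each cell line, and averaged mean-graph values were constructed from them.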

SF-539 = assay: Growth inhibition of human SF539 cells; in short: as §1
SNB-19 = assay: Growth inhibition of human SNB19 cells; in short: as §1
SNB-75 = assay: Growth inhibition of human SNB75 cells; in short: as §1
SNB-78 = assay: Growth inhibition of human SNB78 cells
In short: (§2)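 NCI 60-human-tumour-line in vitro primary screen. Each compound tested eight separate times over three concentration ranges (upper limits 10⁻⁴, 10⁻⁵ and 10⁻⁶ M), each range as five 10-fold dilutions. GI₅₀ (also TGI and LC₅₀) derived from the concentration-response curves, reported as averaged values per cell line (negative log₁₀).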

U-251 = assay: Growth inhibition of human U251 cells; in short: as §2
XF498 = assay: Growth inhibition of human XF498 cells; in short: as §2
LOX IMVI = assay: Growth inhibition of human LOXIMVI cells; in short: as §1
Malme-3M = assay: Growth inhibition of human MALME-3M cells; in short: as §1
M14 = assay: Growth inhibition of human M14 cells; in short: as §1
M19-MEL = assay: Growth inhibition of human M19-MEL cells; in short: as §1
SK-MEL-2 = assay: Growth inhibition of human SK-MEL-2 cells; in short: as §1
SK-MEL-28 = assay: Growth inhibition of human SK-MEL-28 cells; in short: as §1
SK-MEL-5 = assay: Growth inhibition of human SK-MEL-5 cells; in short: as §1
UACC-257 = assay: Growth inhibition of human UACC257 cells; in short: as §2
UACC-62 = assay: Growth inhibition of human UACC62 cells; in short: as §2
IGROV-1 = assay: Growth inhibition of human IGROV1 cells; in short: as §1
OVCAR-3 = assay: Growth inhibition of human OVCAR-3 cells; in short: as §1
OVCAR-4 = assay: Growth inhibition of human OVCAR4 cells; in short: as §1
OVCAR-5 = assay: Growth inhibition of human OVCAR5 cells; in short: as §1
OVCAR-8 = assay: Growth inhibition of human OVCAR8 cells; in short: as §1
SK-OV-3 = assay: Growth inhibition of human SKOV3 cells; in short: as §1
[1] = Growth inhibition of human 786-O cells; in short: as §1
A498 = assay: Growth inhibition of human A498 cells; in short: as §1
ACHN = assay: Growth inhibition of human ACHN cells; in short: as §1
CAKI-1 = assay: Growth inhibition of human Caki1 cells; in short: as §1
RXF 393 = assay: Growth inhibition of human RXF393 cells; in short: as §1
SN12C = assay: Growth inhibition of human SN12C cells; in short: as §1
TK-10 = assay: Growth inhibition of human TK10 cells; in short: as §2
UO-31 = assay: Growth inhibition of human UO31 cells; in short: as §2
P388 = assay: Growth inhibition of mouse P388 cells; settings: read-out: ED50 (the source's name)
[2] = read-out: pLC50 (the source's name) (converted)

## O=C1N[C@H]2[C@H](O)[C@H](O)[C@@H](O)C[C@@H]2c2cc3c(cc21)OCO3
SF-295
  TGI: 912 nM
SF-539
  GI50: 60.3 nM
SF-539; [2]
  CC50: 1410 nM
SF-539; read-out: pTGI (converted)
  TGI: 282 nM
SNB-19
  GI50: 41.7 nM
SNB-19; [2]
  CC50: 93300 nM
SNB-19; read-out: pTGI (converted)
  TGI: 1000 nM
SNB-75
  GI50: 60.3 nM
SNB-75; [2]
  CC50: 24000 nM
SNB-75; read-out: pTGI (converted)
  TGI: 437 nM
SNB-78
  GI50: 87.1 nM
SNB-78; [2]
  CC50: 83200 nM
SNB-78; read-out: pTGI (converted)
  TGI: 912 nM
U-251
  GI50: 47.9 nM
U-251; [2]
  CC50: 37200 nM
U-251; read-out: pTGI (converted)
  TGI: 1290 nM
XF498
  GI50: 81.3 nM
XF498; [2]
  CC50: 20900 nM
XF498; read-out: pTGI (converted)
  TGI: 724 nM
LOX IMVI
  GI50: 33.1 nM
LOX IMVI; [2]
  CC50: 708 nM
LOX IMVI; read-out: pTGI (converted)
  TGI: 158 nM
Malme-3M
  GI50: 75.9 nM
Malme-3M; [2]
  CC50: 8510 nM
Malme-3M; read-out: pTGI (converted)
  TGI: 417 nM
M14
  GI50: 64.6 nM
M14; [2]
  CC50: 1700 nM
M14; read-out: pTGI (converted)
  TGI: 347 nM
M19-MEL
  GI50: 39.8 nM
M19-MEL; [2]
  CC50: 5250 nM
M19-MEL; read-out: pTGI (converted)
  TGI: 513 nM
SK-MEL-2
  GI50: 38 nM
SK-MEL-2; [2]
  CC50: 5500 nM
SK-MEL-2; read-out: pTGI (converted)
  TGI: 331 nM
SK-MEL-28
  GI50: 81.3 nM
SK-MEL-28; [2]
  CC50: 44700 nM
SK-MEL-28; read-out: pTGI (converted)
  TGI: 646 nM
SK-MEL-5
  GI50: 45.7 nM
SK-MEL-5; [2]
  CC50: 1200 nM
SK-MEL-5; read-out: pTGI (converted)
  TGI: 209 nM
UACC-257
  GI50: 141 nM
UACC-257; [2]
  CC50: 45700 nM
UACC-257; read-out: pTGI (converted)
  TGI: 1820 nM
UACC-62
  GI50: 100 nM
UACC-62; [2]
  CC50: 11000 nM
UACC-62; read-out: pTGI (converted)
  TGI: 562 nM
IGROV-1
  GI50: 141 nM
IGROV-1; [2]
  CC50: 67600 nM
IGROV-1; read-out: pTGI (converted)
  TGI: 1100 nM
OVCAR-3
  GI50: 83.2 nM
OVCAR-3; [2]
  CC50: 45700 nM
OVCAR-3; read-out: pTGI (converted)
  TGI: 501 nM
OVCAR-4
  GI50: 36.3 nM
OVCAR-4; [2]
  CC50: 17000 nM
OVCAR-4; read-out: pTGI (converted)
  TGI: 427 nM
OVCAR-5
  GI50: 324 nM
OVCAR-5; [2]
  CC50: > 100000 nM
OVCAR-5; read-out: pTGI (converted)
  TGI: 2400 nM
OVCAR-8
  GI50: 70.8 nM
OVCAR-8; [2]
  CC50: 72400 nM
OVCAR-8; read-out: pTGI (converted)
  TGI: 2290 nM
SK-OV-3
  GI50: 91.2 nM
SK-OV-3; [2]
  CC50: > 100000 nM
SK-OV-3; read-out: pTGI (converted)
  TGI: 1100 nM
[1]; 786-0
  GI50: 110 nM
[1]; 786-0, read-out: pLC50 (the source's name) (converted)
  CC50: 57500 nM
[1]; 786-0, read-out: pTGI (converted)
  TGI: 2090 nM
A498
  GI50: 229 nM
A498; [2]
  CC50: 9330 nM
A498; read-out: pTGI (converted)
  TGI: 1100 nM
ACHN
  GI50: 81.3 nM
ACHN; [2]
  CC50: 11000 nM
ACHN; read-out: pTGI (converted)
  TGI: 794 nM
CAKI-1
  GI50: 191 nM
CAKI-1; [2]
  CC50: > 100000 nM
CAKI-1; read-out: pTGI (converted)
  TGI: 1410 nM
RXF 393
  GI50: 72.4 nM
RXF 393; [2]
  CC50: 2510 nM
RXF 393; read-out: pTGI (converted)
  TGI: 417 nM
SN12C
  GI50: 141 nM
SN12C; [2]
  CC50: 18200 nM
SN12C; read-out: pTGI (converted)
  TGI: 1820 nM
TK-10
  GI50: 251 nM
TK-10; [2]
  CC50: > 100000 nM
TK-10; read-out: pTGI (converted)
  TGI: 1910 nM
UO-31
  GI50: 100 nM
UO-31; [2]
  CC50: 44700 nM
UO-31; read-out: pTGI (converted)
  TGI: 955 nM
P388
  EC50: 0.02 µg/mL (≈ 0.0682 µM)
